# In ChEMBL document CHEMBL4689842, “EUbOPEN Chemogenomics Library wave 1” (2021):
# System: HEK-293T
# Assay: Multiplex assay against HEK293T;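 as to Population Tubulin-Different-Phenotype (%): share of the cells with healthy nuclei that show this phenotype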
# Type: toxicity, cell-based
# Conditions: human
# How it was run: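 Cells stained live at seeding with Hoechst33342, BioTracker Green Microtubule Cytoskeleton Dye, MitoTracker Red and Annexin V Alexa Fluor 680 were imaged on a CQ1 microscope at 37°C and 5% CO2 after compound addition. Their classification by CellPathfinder machine-learning gating ran from Hoechst high-intensity objects versus normal cells, to healthy, pyknosed or fragmented nuclei among normal cells, to mitotic or apoptotic among pyknosed cells. Tubulin, mitochondrial-mass and membrane-permeability phenotypes are per cents of healthy-nucleus cells.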
# [1] = 12 h, 1 µM, compound concentration 1 uM, replicate 1
# [2] = 12 h, 1 µM, compound concentration 1 uM, replicate 2
# [3] = 12 h, 10 µM, compound concentration 10 uM, replicate 1
# [4] = 12 h, 10 µM, compound concentration 10 uM, replicate 2
# [5] = 24 h, 1 µM, compound concentration 1 uM, replicate 1
# [6] = 24 h, 1 µM, compound concentration 1 uM, replicate 2
# [7] = 24 h, 10 µM, compound concentration 10 uM, replicate 1
# [8] = 24 h, 10 µM, compound concentration 10 uM, replicate 2
# [9] = 48 h, 1 µM, compound concentration 1 uM, replicate 1
# [10] = 48 h, 1 µM, compound concentration 1 uM, replicate 2
# [11] = 48 h, 10 µM, compound concentration 10 uM, replicate 1
# [12] = 48 h, 10 µM, compound concentration 10 uM, replicate 2
structure (smiles),measurement,setting,value
CCn1c(=O)c(-c2ccc(-c3cncs3)cc2Cl)cc2cnc(Nc3ccc(N4CCN(C)CC4)cc3)nc21,Population Apoptotic (%),[1],34%
same,Population Fragmented Nuclei (%),[1],7%
same,Population Healthy Nuclei (%),[1],46%
same,Population Hoechst High Intensity Objects (%),[1],14%
same,Population Membrane Permeable-Phenotype (%),[1],2%
same,Population Mitochondria Different-Phenotype (%),[1],79%
same,Population Mitotic Cells (%),[1],65%
same,Population Normal (%),[1],85%
same,Population Pyknosed Nuclei (%),[1],46%
same,Population Tubulin-Different-Phenotype (%),[1],55%
same,Total Cell Count,[1],232
same,Population Apoptotic (%),[2],10%
same,Population Fragmented Nuclei (%),[2],5%
same,Population Healthy Nuclei (%),[2],48%
same,Population Hoechst High Intensity Objects (%),[2],2%
same,Population Membrane Permeable-Phenotype (%),[2],9%
same,Population Mitochondria Different-Phenotype (%),[2],13%
same,Population Mitotic Cells (%),[2],89%
same,Population Normal (%),[2],97%
same,Population Pyknosed Nuclei (%),[2],45%
same,Population Tubulin-Different-Phenotype (%),[2],18%
same,Total Cell Count,[2],288
same,Population Apoptotic (%),[3],52%
same,Population Fragmented Nuclei (%),[3],47%
same,Population Healthy Nuclei (%),[3],21%
same,Population Hoechst High Intensity Objects (%),[3],62%
same,Population Membrane Permeable-Phenotype (%),[3],5%
same,Population Mitochondria Different-Phenotype (%),[3],93%
same,Population Mitotic Cells (%),[3],47%
same,Population Normal (%),[3],37%
same,Population Pyknosed Nuclei (%),[3],30%
same,Population Tubulin-Different-Phenotype (%),[3],93%
same,Total Cell Count,[3],1090
same,Population Apoptotic (%),[4],15%
same,Population Fragmented Nuclei (%),[4],7%
same,Population Healthy Nuclei (%),[4],55%
same,Population Hoechst High Intensity Objects (%),[4],4%
same,Population Membrane Permeable-Phenotype (%),[4],20%
same,Population Mitochondria Different-Phenotype (%),[4],16%
same,Population Mitotic Cells (%),[4],84%
same,Population Normal (%),[4],95%
same,Population Pyknosed Nuclei (%),[4],37%
same,Population Tubulin-Different-Phenotype (%),[4],38%
same,Total Cell Count,[4],174
same,Population Apoptotic (%),[5],57%
same,Population Fragmented Nuclei (%),[5],11%
same,Population Healthy Nuclei (%),[5],42%
same,Population Hoechst High Intensity Objects (%),[5],14%
same,Population Membrane Permeable-Phenotype (%),[5],2%
same,Population Mitochondria Different-Phenotype (%),[5],55%
same,Population Mitotic Cells (%),[5],42%
same,Population Normal (%),[5],85%
same,Population Pyknosed Nuclei (%),[5],45%
same,Population Tubulin-Different-Phenotype (%),[5],45%
same,Total Cell Count,[5],233
same,Population Apoptotic (%),[6],12%
same,Population Fragmented Nuclei (%),[6],4%
same,Population Healthy Nuclei (%),[6],65%
same,Population Hoechst High Intensity Objects (%),[6],1%
same,Population Membrane Permeable-Phenotype (%),[6],8%
same,Population Mitochondria Different-Phenotype (%),[6],15%
same,Population Mitotic Cells (%),[6],87%
same,Population Normal (%),[6],98%
same,Population Pyknosed Nuclei (%),[6],29%
same,Population Tubulin-Different-Phenotype (%),[6],31%
same,Total Cell Count,[6],358
same,Population Apoptotic (%),[7],59%
same,Population Fragmented Nuclei (%),[7],59%
same,Population Healthy Nuclei (%),[7],8%
same,Population Hoechst High Intensity Objects (%),[7],71%
same,Population Membrane Permeable-Phenotype (%),[7],0%
same,Population Mitochondria Different-Phenotype (%),[7],92%
same,Population Mitotic Cells (%),[7],40%
same,Population Normal (%),[7],28%
same,Population Pyknosed Nuclei (%),[7],31%
same,Population Tubulin-Different-Phenotype (%),[7],97%
same,Total Cell Count,[7],1552
same,Population Apoptotic (%),[8],30%
same,Population Fragmented Nuclei (%),[8],11%
same,Population Healthy Nuclei (%),[8],57%
same,Population Hoechst High Intensity Objects (%),[8],4%
same,Population Membrane Permeable-Phenotype (%),[8],15%
same,Population Mitochondria Different-Phenotype (%),[8],39%
same,Population Mitotic Cells (%),[8],69%
same,Population Normal (%),[8],95%
same,Population Tubulin-Different-Phenotype (%),[8],64%
same,Total Cell Count,[8],177
same,Population Apoptotic (%),[9],50%
same,Population Fragmented Nuclei (%),[9],14%
same,Population Healthy Nuclei (%),[9],57%
same,Population Hoechst High Intensity Objects (%),[9],13%
same,Population Membrane Permeable-Phenotype (%),[9],3%
same,Population Mitochondria Different-Phenotype (%),[9],33%
same,Population Mitotic Cells (%),[9],49%
same,Population Normal (%),[9],86%
same,Population Pyknosed Nuclei (%),[9],28%
same,Population Tubulin-Different-Phenotype (%),[9],36%
same,Total Cell Count,[9],308
same,Population Apoptotic (%),[10],11%
same,Population Fragmented Nuclei (%),[10],6%
same,Population Healthy Nuclei (%),[10],80%
same,Population Hoechst High Intensity Objects (%),[10],3%
same,Population Membrane Permeable-Phenotype (%),[10],7%
same,Population Mitochondria Different-Phenotype (%),[10],4%
same,Population Mitotic Cells (%),[10],88%
same,Population Normal (%),[10],96%
same,Population Pyknosed Nuclei (%),[10],13%
same,Population Tubulin-Different-Phenotype (%),[10],29%
same,Total Cell Count,[10],591
same,Population Apoptotic (%),[11],64%
same,Population Fragmented Nuclei (%),[11],72%
same,Population Healthy Nuclei (%),[11],6%
same,Population Hoechst High Intensity Objects (%),[11],74%
same,Population Membrane Permeable-Phenotype (%),[11],0%
same,Population Mitochondria Different-Phenotype (%),[11],84%
same,Population Mitotic Cells (%),[11],35%
same,Population Normal (%),[11],25%
same,Population Pyknosed Nuclei (%),[11],20%
same,Population Tubulin-Different-Phenotype (%),[11],75%
same,Total Cell Count,[11],1798
same,Population Apoptotic (%),[12],36%
same,Population Fragmented Nuclei (%),[12],8%
same,Population Healthy Nuclei (%),[12],70%
same,Population Hoechst High Intensity Objects (%),[12],4%
same,Population Membrane Permeable-Phenotype (%),[12],9%
same,Population Mitochondria Different-Phenotype (%),[12],25%
same,Population Mitotic Cells (%),[12],63%
same,Population Normal (%),[12],95%
same,Population Tubulin-Different-Phenotype (%),[12],63%
same,Total Cell Count,[12],238
